Laboratory results as given in ChEMBL document CHEMBL4368920, “Discovery of 2,4-diamino-5-cyanopyrimidine derivatives as protein kinase C theta inhibitors with mitigated time-dependent drug-drug interactions” (Bioorg Med Chem, 2019).
In brackets after ≈: the same amount, converted by molar mass.

Tests used:
[1] = biological target: T1, Protein kinase C theta type (Homo sapiens, UniProt Q04759); assay: Inhibition of PKCtheta in human Jurkat cells assessed as reduction in IL2 production after 14 hrs by luciferase reporter gene assay; assay type: cell-based
How it was run: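 Jurkat cells transiently transfected with a pGL3-IL2 promoter firefly luciferase plasmid. Stimulated with anti-CD3 plus anti-CD28 antibodies in the presence of compound for 14 h, then luciferase substrate added. IC50 from duplicates in one experiment.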

[2] = biological target: T1, Protein kinase C theta type; assay: Inhibition of recombinant human full length PKCtheta using biotin-labelled STK substrate-1 as substrate after 60 mins by fluorescence assay
[3] = Aqueous solubility of the compound at pH 6.8 at 130 uM after 20 hrs by HPLC analysis; assay type: physicochemical; settings: aqueous solution
How it was run: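 DMSO stock diluted to 130 μM with pH 6.8 aqueous buffer. Incubated 20 h at 25 °C, precipitate removed by filtration, filtrate concentration measured by HPLC.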

CYP3A4 = CYP3A4 (Homo sapiens, UniProt P08684); assay: Time-dependent inhibition of CYP3A4 in human liver microsomes assessed as residual activity at 5 uM using midazolam as substrate preincubated for 30 mins followed by substrate addition and measured after 20 mins in presence of NADPH by LC-MS/MS analysis relative to control; assay type: ADME; settings: probe midazolam, read-out: Activity
How it was run: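 Human liver microsomes at 0.1 mg/mL in 100 mM potassium sodium phosphate (pH 7.4) with 1 mM NADPH and 0.1 mM EDTA, compound at 5 μM. Midazolam added either with no preincubation or after 30 min preincubation at 37 °C. Reaction run 20 min at 37 °C and stopped with acetonitrile. Residual activity is 30-min activity as a percentage of 0-min activity.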

[4] = Tmax in Sprague-Dawley rat at 1 mg/kg, po by LC-MS/MS analysis; assay type: ADME, organism-based; settings: in vivo
How it was run: (§1)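 Female SD rats, 1 mg/kg given as a single i.v. or oral dose in DMF/propylene glycol/1N HCl/saline (25/25/0.2/49.8). Blood sampled at multiple times up to 24 h. Unchanged compound in plasma measured by LC-MS/MS. Parameters derived by noncompartmental analysis. F taken as the AUC ratio of oral to i.v. dosing. Each value is the mean of three animals.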

[5] = Elimination half life in Sprague-Dawley rat at 1 mg/kg, iv by LC-MS/MS analysis; assay type: ADME, organism-based; settings: in vivo, read-out: beta t1/2 (converted); how it was run: as §1
[6] = Oral bioavailability in Sprague-Dawley rat at 1 mg/kg by LC-MS/MS analysis; assay type: ADME, organism-based; settings: in vivo; how it was run: as §1
[7] = Volume of distribution at steady state in Sprague-Dawley rat at 1 mg/kg, iv by LC-MS/MS analysis; assay type: ADME, organism-based; settings: in vivo, read-out: Vdss; how it was run: as §1
[8] = AUC (0 to 24 hrs) in Sprague-Dawley rat at 1 mg/kg, po by LC-MS/MS analysis; assay type: ADME, organism-based; parameters: time < 24 hr, dose 1 mg/kg, route oral; settings: in vivo; how it was run: as §1
[9] = AUC (0 to 24 hrs) in Sprague-Dawley rat at 1 mg/kg, iv by LC-MS/MS analysis; assay type: ADME, organism-based; parameters: time < 24 hr, dose 1 mg/kg, route intravenous; settings: in vivo; how it was run: as §1
[10] = Cmax in Sprague-Dawley rat at 1 mg/kg, po by LC-MS/MS analysis; assay type: ADME, organism-based; parameters: dose 1 mg/kg, route oral; settings: in vivo; how it was run: as §1
Rattus norvegicus = assay: Immunosuppressive activity in Lewis rat transplanted with ACI rat cardiac tissue assessed as reduction in graft rejection by measuring mean survival days at 1 mg/kg, po administered for 14 consecutive days co-treated with tacrolimus (reference value: 7 days); assay type: functional
How it was run: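 ACI donor hearts into Lewis recipients, abdominal vascularized heterotopic transplant under aseptic conditions; pentobarbital 40 mg/kg i.p. anaesthesia. Agent in propylene glycol, given orally with tacrolimus (0.02 mg/kg) for 14 consecutive days starting on operation day. Graft survival recorded per animal and median survival time reported (n = 9).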

[11] = Total clearance in Sprague-Dawley rat at 1 mg/kg, iv by LC-MS/MS analysis; assay type: ADME, organism-based; settings: in vivo; how it was run: as §1

Sequence of CYP3A4 (P08684 whole entry): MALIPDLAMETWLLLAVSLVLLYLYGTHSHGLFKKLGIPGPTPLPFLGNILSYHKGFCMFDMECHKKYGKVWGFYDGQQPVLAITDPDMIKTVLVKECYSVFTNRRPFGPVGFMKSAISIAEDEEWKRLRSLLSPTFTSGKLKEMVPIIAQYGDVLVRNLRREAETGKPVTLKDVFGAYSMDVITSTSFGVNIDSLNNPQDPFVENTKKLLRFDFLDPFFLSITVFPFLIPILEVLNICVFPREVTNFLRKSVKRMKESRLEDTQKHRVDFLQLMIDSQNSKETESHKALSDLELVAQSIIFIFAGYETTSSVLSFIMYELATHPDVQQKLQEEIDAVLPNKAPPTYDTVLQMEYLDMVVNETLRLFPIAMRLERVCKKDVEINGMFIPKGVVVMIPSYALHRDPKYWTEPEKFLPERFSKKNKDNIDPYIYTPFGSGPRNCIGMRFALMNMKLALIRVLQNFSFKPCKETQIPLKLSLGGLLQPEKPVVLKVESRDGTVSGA
T1 sequence (Q04759 whole entry): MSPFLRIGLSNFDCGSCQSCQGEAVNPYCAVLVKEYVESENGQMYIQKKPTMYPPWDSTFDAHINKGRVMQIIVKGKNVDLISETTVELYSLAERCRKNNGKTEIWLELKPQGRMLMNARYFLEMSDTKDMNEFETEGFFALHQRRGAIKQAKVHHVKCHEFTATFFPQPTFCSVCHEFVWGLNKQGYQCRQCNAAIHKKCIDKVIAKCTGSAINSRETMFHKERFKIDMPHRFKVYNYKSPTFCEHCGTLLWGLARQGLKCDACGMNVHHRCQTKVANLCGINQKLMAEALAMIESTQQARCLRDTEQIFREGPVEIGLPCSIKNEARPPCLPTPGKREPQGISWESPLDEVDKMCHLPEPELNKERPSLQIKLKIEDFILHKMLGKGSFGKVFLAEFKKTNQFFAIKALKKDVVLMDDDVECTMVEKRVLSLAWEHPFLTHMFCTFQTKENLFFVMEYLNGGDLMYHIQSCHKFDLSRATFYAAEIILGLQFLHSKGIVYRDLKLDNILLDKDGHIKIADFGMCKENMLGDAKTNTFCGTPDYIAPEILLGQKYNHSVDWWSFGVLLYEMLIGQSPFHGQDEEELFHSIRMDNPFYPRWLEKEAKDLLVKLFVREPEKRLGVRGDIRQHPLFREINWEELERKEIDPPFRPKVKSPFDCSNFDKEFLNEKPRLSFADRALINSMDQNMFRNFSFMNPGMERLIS

For `CC(C)Oc1ncccc1CNc1ncc(C#N)c(NCC23CC4CC(C2)C(NC[C@H]2CC[C@H](O)CC2)C(C4)C3)n1` (stereo not given in full), the IC50 [1] was 18 nM, the IC50 [2] was 0.59 nM and the solubility at 20 h, 130 µM [3] was over 100 µM. It also gave an activity at 20 min, 5 µM (CYP3A4) of 87%.
For `COc1ncccc1CNc1ncc(C#N)c(NCC23CC4CC(C2)C(NC[C@H]2CC[C@H](O)CC2)C(C4)C3)n1` (stereo not given in full), the IC50 [1] was 43 nM, the IC50 [2] was 1.9 nM and the solubility at 20 h, 130 µM [3] was over 50 µM. For the same compound, the activity at 20 min, 5 µM (CYP3A4) was 94%.
For `COc1nnccc1CNc1ncc(C#N)c(NCC23CC4CC(C2)C(NC[C@H]2CC[C@H](O)CC2)C(C4)C3)n1` (stereo not given in full), the IC50 [2] was over 100 nM and the solubility at 20 h, 130 µM [3] was over 100 µM.
`CC(C)NC1C2CC3CC1CC(CNc1nc(NCc4ccccc4OC(F)(F)F)ncc1C#N)(C3)C2` (stereo not given) gave an IC50 [2] of under 1 nM and an activity at 20 min, 5 µM (CYP3A4) of 29%.
`N#Cc1cnc(NCc2ccccc2Cl)nc1NCC12CC3CC(C1)C(NC[C@H]1CC[C@H](O)CC1)C(C3)C2` (stereo not given in full) showed an IC50 [1] of 22 nM, an IC50 [2] of 1.4 nM and a solubility at 20 h, 130 µM [3] of 1.1 µM (≈ 0.589 µg/mL). The activity at 20 min, 5 µM (CYP3A4) was 77%.
Work on `CSc1ccccc1CNc1ncc(C#N)c(NCC23CC4CC(C2)C(NC[C@H]2CC[C@H](O)CC2)C(C4)C3)n1` (stereo not given in full) yielded an IC50 [1] of 16 nM, an IC50 [2] of 0.94 nM and a solubility at 20 h, 130 µM [3] of 45 µM (≈ 24.6 µg/mL). For the same compound, the activity at 20 min, 5 µM (CYP3A4) was 92%.
For `CCSc1ncccc1CNc1ncc(C#N)c(NCC23CC4CC(C2)C(NC[C@H]2CC[C@H](O)CC2)C(C4)C3)n1` (stereo not given in full), the IC50 [1] was under 3 nM, the IC50 [2] was 0.46 nM and the solubility at 20 h, 130 µM [3] was 16 µM (≈ 8.99 µg/mL). It also gave an activity at 20 min, 5 µM (CYP3A4) of 80%.
Compound `N#Cc1cnc(NCc2ccccc2OC(F)(F)F)nc1NCC12CC3CC(C1)C(NCCO)C(C3)C2` (stereo not given) has an IC50 [2] of 0.7 nM and an activity at 20 min, 5 µM (CYP3A4) of 36%.
`N#Cc1cnc(NCc2ccccc2OC(F)(F)F)nc1NCC12CC3CC(C1)C(N[C@H]1CC[C@@H](O)CC1)C(C3)C2` (stereo not given in full) showed an IC50 [2] of 0.66 nM and an activity at 20 min, 5 µM (CYP3A4) of 43%.
Compound `N#Cc1cnc(NCc2ccccc2OC(F)(F)F)nc1NCC12CC3CC(C1)C(N[C@H]1CC[C@H](O)CC1)C(C3)C2` (stereo not given in full) has an IC50 [2] of 0.38 nM and an activity at 20 min, 5 µM (CYP3A4) of 64%.
For `N#Cc1cnc(NCc2ccccc2OC(F)(F)F)nc1NCC12CC3CC(C1)C(NC1CCOCC1)C(C3)C2` (stereo not given), the IC50 [2] was under 1 nM and the activity at 20 min, 5 µM (CYP3A4) was 41%.
In the case of `CC(C)Sc1ncccc1CNc1ncc(C#N)c(NCC23CC4CC(C2)C(NC[C@H]2CC[C@H](O)CC2)C(C4)C3)n1` (stereo not given in full), the IC50 [1] is reported as 3 nM, the IC50 [2] is reported as 0.23 nM and the solubility at 20 h, 130 µM [3] is reported as under 1 µM. For the same compound, the activity at 20 min, 5 µM (CYP3A4) was 66%.
For `CSc1ncccc1CNc1ncc(C#N)c(NCC23CC4CC(C2)C(NC[C@H]2CC[C@H](O)CC2)C(C4)C3)n1` (stereo not given in full), the IC50 [1] was 10 nM, the Tmax [4] was 3.33 h and the IC50 [2] was 0.44 nM. It also gave a half-life [5] of 3.97 h, a bioavailability [6] of 58.3% and a Vd [7] of 12.9 L/kg. It also gave an AUC(0-t) at 24 h [8] of 145 ng·h/mL, a solubility at 20 h, 130 µM [3] of over 50 µM and an activity at 20 min, 5 µM (CYP3A4) of 98%. The AUC(0-t) at 24 h [9] was 248 ng·h/mL, the Cmax [10] was 12.4 ng/mL and the MSD (Rattus norvegicus) was 20 days. For the same compound, the clearance [11] was 66.7 mL/min/kg.
Work on `N#Cc1cnc(NCc2ccccc2OC(F)(F)F)nc1NCC12CC3CC(C1)C(N[C@H]1CC[C@H](N)CC1)C(C3)C2` (stereo not given in full) yielded an IC50 [2] of 0.1 nM and an activity at 20 min, 5 µM (CYP3A4) of 59%.
For `N#Cc1cnc(NCc2ccccc2OC(F)(F)F)nc1NCC12CC3CC(C1)C(NC[C@H]1CC[C@H](O)CC1)C(C3)C2` (stereo not given in full), the IC50 [1] was 11 nM, the IC50 [2] was 0.42 nM and the solubility at 20 h, 130 µM [3] was under 1 µM. For the same compound, the activity at 20 min, 5 µM (CYP3A4) was 70%.
With `CS(=O)(=O)c1ncccc1CNc1ncc(C#N)c(NCC23CC4CC(C2)C(NC[C@H]2CC[C@H](O)CC2)C(C4)C3)n1` (stereo not given in full) the IC50 [1] was 140 nM and the solubility at 20 h, 130 µM [3] was over 100 µM.
In the case of `N#Cc1cnc(NCc2ccccc2OC(F)(F)F)nc1NCC12CC3CC(C1)C(NC1CCCCC1)C(C3)C2` (stereo not given), the IC50 [2] is reported as 1.9 nM and the activity at 20 min, 5 µM (CYP3A4) is reported as 43%.
In the case of `C[S+]([O-])c1ncccc1CNc1ncc(C#N)c(NCC23CC4CC(C2)C(NC[C@H]2CC[C@H](O)CC2)C(C4)C3)n1` (stereo not given in full), the IC50 [1] is reported as 170 nM, the IC50 [2] is reported as 32 nM and the solubility at 20 h, 130 µM [3] is reported as over 100 µM.
In the case of `N#Cc1cnc(NCc2ccccc2C(F)(F)F)nc1NCC12CC3CC(C1)C(NC[C@H]1CC[C@H](O)CC1)C(C3)C2` (stereo not given in full), the IC50 [1] is reported as 17 nM, the IC50 [2] is reported as 0.57 nM and the activity at 20 min, 5 µM (CYP3A4) is reported as 63%.
